This is an account of results in ChEMBL document CHEMBL4311931, “Controlling cellular distribution of drugs with permeability modifying moieties” (Medchemcomm, 2019).

As a reminder, the Ki is the equilibrium dissociation constant of an inhibitor or competing ligand from its target. As a reminder, the IC50 is the concentration that gives 50% inhibition. As a reminder, the EC50 is the midpoint of the concentration-response curve.

The structures appear in SMILES notation.

A short description of series [1]: Permeability of compound in 5% DMSO after 7 hrs by PAMPA. The settings on record: read-out: permeability. It is filed as ADME.
In series [2] the target is T1, Nicotinamide phosphoribosyltransferase (Homo sapiens, UniProt P43490). The experiment in a line: Displacement of fluorescent labelled OG488 from human full length FLAG-tagged NAMPT (1 to 491 residues) expressed in HEK293-6E cells in absence of PRPP by TR-FRET assay. It counts as cell-based. In general terms: TR-FRET usually uses a lanthanide donor and a delayed reading to cut background.
T1 sequence (P43490 whole entry, the tested form may be a part): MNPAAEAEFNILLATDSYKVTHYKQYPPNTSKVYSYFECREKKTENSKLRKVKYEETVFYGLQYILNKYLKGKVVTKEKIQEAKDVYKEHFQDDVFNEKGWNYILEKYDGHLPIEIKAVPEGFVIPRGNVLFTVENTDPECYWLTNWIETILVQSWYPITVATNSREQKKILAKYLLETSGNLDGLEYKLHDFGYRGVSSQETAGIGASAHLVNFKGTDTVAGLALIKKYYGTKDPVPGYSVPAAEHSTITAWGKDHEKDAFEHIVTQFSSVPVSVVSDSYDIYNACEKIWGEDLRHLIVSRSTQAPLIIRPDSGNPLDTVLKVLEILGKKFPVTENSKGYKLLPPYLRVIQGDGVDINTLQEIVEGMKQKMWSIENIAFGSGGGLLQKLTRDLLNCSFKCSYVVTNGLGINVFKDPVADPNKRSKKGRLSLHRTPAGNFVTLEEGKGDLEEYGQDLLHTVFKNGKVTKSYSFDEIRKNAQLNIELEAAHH

The target of series [3] is T1, Nicotinamide phosphoribosyltransferase. In words: Displacement of fluorescent labelled OG488 from human full length FLAG-tagged NAMPT (1 to 491 residues) expressed in HEK293-6E cells in presence of PRPP by TR-FRET assay. It is filed as cell-based.
The test system of series [4] is PC-3. The experiment in a line: Antiproliferative activity against human PC3 cells assessed as reduction in cell viability by Celltiter-Glo assay. It is filed as functional, cell-based. The procedure, abridged:
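PC3 cells from ATCC, authenticated by STR analysis. Viability was read by CellTiter-Glo, and cell EC50 is the geometric mean of at least two duplicate runs.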
On the technique in general: In ATP-based viability assays light output follows the ATP content of the culture.

Series [5] concerns the target Bromodomain-containing protein 2 (Homo sapiens, UniProt P25440). In words: Inhibition of BRD2 (unknown origin) by TR-FRET assay.
A short description of series [6]: Ratio of drug concentration in unbound HEK293 cell to media. It counts as ADME. The conditions noted are these: human. Put shortly:
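In HEK293 cells, Kpuu combines compound binding (fu,HEK) with intracellular accumulation (Kp, cell-to-media concentration ratio). Values are the geometric mean of at least two duplicate runs.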

Series [7] addresses Bromodomain-containing protein 3 (Homo sapiens, UniProt Q15059). In words: Inhibition of BRD3 (unknown origin) by TR-FRET assay.
For series [8], the target named is T2, Bromodomain-containing protein 4 (Homo sapiens, UniProt O60885). In words: Inhibition of BRD4 (unknown origin) by TR-FRET assay.
The target of series [9] is T2, Bromodomain-containing protein 4. In words: Inhibition of BRD4 in luciferase expressing human […] cells transfected with HPV-E2 assessed as transrepression of HPV-long control region by luciferase reporter assay relative to parent compound. Put shortly:
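In-cell target engagement was read in an engineered H1299-derived luciferase reporter system. Each EC50 is the geometric mean of at least two duplicate runs. The fold change is the ratio to (+)-JQ1.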
(A reporter such as luciferase makes a cellular process visible.)

The target is the same in series [10]. In words: Inhibition of BRD4 in human MX1 cells assessed as decrease in cell proliferation after 3 days by Celltiter-Glo assay relative to parent compound. It counts as cell-based. The procedure, abridged:
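MX-1 breast cancer cells were treated for a 3-day proliferation assay and read out by CellTiter-Glo. Each EC50 is the geometric mean of at least two duplicate runs. The fold change is the ratio of the result to that of (+)-JQ1.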

For series [11] the target is unchanged. The experiment in a line: Inhibition of BRD4 in human […] cells transfected with HPV-E2 assessed as transrepression of HPV-long control region by luciferase reporter assay. It is filed as cell-based.

Bromodomain-containing protein 3, sequence (Q15059 whole entry): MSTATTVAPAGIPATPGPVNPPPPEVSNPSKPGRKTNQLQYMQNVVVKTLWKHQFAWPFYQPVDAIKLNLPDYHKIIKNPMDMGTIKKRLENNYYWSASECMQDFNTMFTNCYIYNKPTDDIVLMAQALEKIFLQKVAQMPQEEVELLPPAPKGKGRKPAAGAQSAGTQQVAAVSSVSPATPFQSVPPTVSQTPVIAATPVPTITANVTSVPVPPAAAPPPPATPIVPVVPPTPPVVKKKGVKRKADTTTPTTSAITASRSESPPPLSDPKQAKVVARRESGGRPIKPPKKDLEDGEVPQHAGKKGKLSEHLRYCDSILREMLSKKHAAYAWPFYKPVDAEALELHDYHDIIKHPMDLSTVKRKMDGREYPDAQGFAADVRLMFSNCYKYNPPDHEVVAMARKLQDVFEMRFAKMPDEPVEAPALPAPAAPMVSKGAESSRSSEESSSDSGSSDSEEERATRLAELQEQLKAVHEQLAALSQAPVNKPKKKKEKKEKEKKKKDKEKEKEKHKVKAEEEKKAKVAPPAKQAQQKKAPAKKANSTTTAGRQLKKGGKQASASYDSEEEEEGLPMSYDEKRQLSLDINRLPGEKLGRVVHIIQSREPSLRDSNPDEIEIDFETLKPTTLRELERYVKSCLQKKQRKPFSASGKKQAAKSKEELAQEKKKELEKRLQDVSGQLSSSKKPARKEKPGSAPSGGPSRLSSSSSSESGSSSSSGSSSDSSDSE
Bromodomain-containing protein 2, sequence (P25440 whole entry): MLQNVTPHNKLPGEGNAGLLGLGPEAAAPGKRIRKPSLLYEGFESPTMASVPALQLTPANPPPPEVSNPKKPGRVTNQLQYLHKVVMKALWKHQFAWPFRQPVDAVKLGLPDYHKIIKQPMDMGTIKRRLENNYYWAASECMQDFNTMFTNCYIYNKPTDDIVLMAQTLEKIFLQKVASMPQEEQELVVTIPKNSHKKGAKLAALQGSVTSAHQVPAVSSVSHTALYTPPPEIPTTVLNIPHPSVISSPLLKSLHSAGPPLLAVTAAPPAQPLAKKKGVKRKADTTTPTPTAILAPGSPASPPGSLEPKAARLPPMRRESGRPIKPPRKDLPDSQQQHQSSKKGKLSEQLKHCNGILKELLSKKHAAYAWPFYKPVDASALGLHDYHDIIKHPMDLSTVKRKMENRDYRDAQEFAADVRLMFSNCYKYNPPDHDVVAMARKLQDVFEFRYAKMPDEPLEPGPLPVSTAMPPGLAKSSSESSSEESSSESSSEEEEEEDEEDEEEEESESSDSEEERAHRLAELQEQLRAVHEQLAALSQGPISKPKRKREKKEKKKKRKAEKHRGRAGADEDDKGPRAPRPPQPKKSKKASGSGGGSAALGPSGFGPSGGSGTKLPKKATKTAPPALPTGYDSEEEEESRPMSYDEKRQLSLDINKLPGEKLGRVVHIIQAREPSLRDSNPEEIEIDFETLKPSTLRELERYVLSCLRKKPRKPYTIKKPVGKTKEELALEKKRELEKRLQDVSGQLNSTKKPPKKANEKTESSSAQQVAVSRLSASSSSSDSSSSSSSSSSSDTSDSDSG

For the molecule `CC(C)(C)OC(=O)NCCOCCOCC(=O)NCc1cccc(C(=O)N2CCC(CCCCNC(=O)/C=C/c3cccnc3)CC2)c1`, the Papp at 7 h in [1] is 1.2 ×10⁻⁶ cm/s. The values for the Ki in [2] and in series [3] were 14 nM and 0.2 nM, respectively. Besides, the IC50 in series [4] worked out at 30.7 nM.
For the molecule `Cc1sc2c(c1C)C(c1ccc(Cl)cc1)=N[C@@H](CC(=O)NCCOCCOCCNC(=O)CS(=O)(=O)O)c1nnc(C)n1-2`, the IC50 was 78 nM in series [5], 78 nM in series [7] and over 10000 nM in [8]. The Ratio in series [6] is listed as 0.0219. Further, the fold change (FC) in series [9] and in [10] was over 50 throughout. The EC50 in series [11] was over 10000 nM.
`O=C(/C=C/c1cccnc1)NCCCCC1CCN(C(=O)c2cccc(CNC(=O)COCCOCCNC(=O)C3C(C(=O)O)C(C(=O)O)C3C(=O)O)c2)CC1` (stereo not drawn): the Ki in series [2] came to 359 nM; in [3] it was 5.9 nM. In addition, the half-inhibitory concentration (IC50) in series [4] was 7330 nM.
As for `Cc1sc2c(c1C)C(c1ccc(Cl)cc1)=N[C@@H](CC(=O)NCCOCCOCCNC(=O)OC(C)(C)C)c1nnc(C)n1-2`, the IC50 was determined as 35 nM in [5], 42 nM in [7] and 526 nM in series [8]. Moreover, the Ratio in series [6] is on record as 0.168. Moreover, the Papp at 7 h in [1] is 6.22 ×10⁻⁶ cm/s. Besides, the fold change (FC) in series [9] worked out at 11.2; in [10], 3.65. Also, the EC50 in series [11] was found to be 718 nM.
Consider `O=C(/C=C/c1cccnc1)NCCCCC1CCN(C(=O)c2cccc(CNC(=O)COCCOCCNC(=O)CS(=O)(=O)O)c2)CC1`, for which the values for the Ki in series [2] and in series [3] were 285 nM and 7.9 nM, respectively. Moreover, in series [4], the concentration for half-maximal inhibition (IC50) stood at 7230 nM.
For `NCCOCCOCC(=O)NCc1cccc(C(=O)N2CCC(CCCCNC(=O)/C=C/c3cccnc3)CC2)c1`, in series [1], the Papp at 7 h worked out at 0.016 ×10⁻⁶ cm/s. The Ki in series [2] is 60 nM; in series [3], 1.9 nM. In series [4], the 50% inhibitory concentration (IC50) is 296 nM.
On to `Cc1sc2c(c1C)C(c1ccc(Cl)cc1)=N[C@@H](CC(=O)NCCOCCOCCNC(=O)CCCCCC1(C)C(/C=C/C=C/C=C3/N(CCCS(=O)(=O)O)c4ccc(S(=O)(=O)O)cc4C3(C)C)=[N+](CCCS(=O)(=O)[O-])c3ccc(S(=O)(=O)O)cc31)c1nnc(C)n1-2` (stereo partly drawn), for which the IC50 is over 45000 nM in series [5], over 20500 nM in series [7] and 9110 nM in [8]. Besides, in [6], the Ratio is on record as 0.0064. In addition, the fold change (FC) in series [9] and in [10] was over 50 in each case. In addition, in series [11], the EC50 was over 10000 nM.
`Cc1sc2c(c1C)C(c1ccc(Cl)cc1)=N[C@@H](CC(=O)NCCOCCOCCNC(=O)C1C(C(=O)O)C(C(=O)O)C1C(=O)O)c1nnc(C)n1-2` (stereo partly drawn): the half-inhibitory concentration (IC50) was 997 nM in series [5], 456 nM in series [7] and over 10000 nM in series [8]. Further, the Ratio in series [6] came out at 0.0359. Also, the fold change (FC) in series [9] and in series [10] was over 50 throughout. Moreover, the EC50 in series [11] was over 10000 nM.
On to `NCc1cccc(C(=O)N2CCC(CCCCNC(=O)/C=C/c3cccnc3)CC2)c1`, for which the Papp at 7 h in series [1] worked out at 0.092 ×10⁻⁶ cm/s. Also, the inhibition constant Ki in series [2] was 55 nM; in series [3], 1.1 nM. In addition, the IC50 in [4] came to 30.2 nM.
Take `CC1(CCCCCC(=O)NCCOCCOCC(=O)NCc2cccc(C(=O)N3CCC(CCCCNC(=O)/C=C/c4cccnc4)CC3)c2)C(/C=C/C=C/C=C2/N(CCCS(=O)(=O)O)c3ccc(S(=O)(=O)O)cc3C2(C)C)=[N+](CCCS(=O)(=O)[O-])c2ccc(S(=O)(=O)O)cc21` (stereo not drawn): the Ki in series [2] stood at 141 nM; in series [3], 1.3 nM. The IC50 in [4] is 197 nM.
For the molecule `Cc1sc2c(c1C)C(c1ccc(Cl)cc1)=N[C@@H](CC(=O)NCCOCCOCCN)c1nnc(C)n1-2`, the concentration for half-maximal inhibition (IC50) worked out at 16 nM in series [5], 7 nM in series [7] and 2480 nM in series [8]. Besides, the Ratio in series [6] was determined as 0.0695. Also, the Papp at 7 h in [1] is 0.0146 ×10⁻⁶ cm/s. Besides, the fold change (FC) in series [9] was over 50; in series [10], 17.2. Moreover, in [11], the EC50 came to 8490 nM.
